pEC50: −log10 of the molar value.
Key:
[1] = test system: Human immunodeficiency virus 1; test: Antiviral activity against HIV1 3B infected in human MT4 cells assessed as protection from virus-induced cytopathogenicity after 4 days by MTT assay; assay type: functional, organism-based; conditions: Human immunodeficiency virus 1, 3B, MT4, 96 h
Method in brief: (§1)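 MT-4 cells at 1 × 10⁵ cells/mL infected with HIV (IIIB or ROD) at a multiplicity of infection of 0.02, using virus stocks titrated in MT-4 cells as CCID₅₀. Compound present during a 4-day incubation at 37 °C. Viable cells counted by MTT. EC₅₀ is the concentration protecting cells against viral cytopathogenicity by 50%. Values are means of at least two separate experiments.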

[2] = Selectivity index, ratio of CC50 for human MT4 cells to EC50 for HIV2 ROD; assay type: toxicity, cell-based; conditions: read-out: Ratio CC50/EC50
Method in brief: (§2)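 Selectivity index is CC₅₀ in uninfected MT-4 cells divided by EC₅₀ against the given strain (IIIB or ROD). Both values come from parallel 4-day MTT assays, with cells infected at a multiplicity of infection of 0.02.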

[3] = Selectivity index, ratio of CC50 for human MT4 cells to EC50 for HIV1 3B; assay type: toxicity, cell-based; conditions: read-out: Ratio CC50/EC50; method in brief: as §2
[4] = test system: Human immunodeficiency virus 2; test: Antiviral activity against HIV2 ROD infected in human MT4 cells assessed as protection from virus-induced cytopathogenicity after 4 days by MTT assay; assay type: functional, organism-based; conditions: Human immunodeficiency virus 2, ISOLATE ROD, MT4, 96 h; method in brief: as §1
[5] = Cytotoxicity against human MT4 cells after 4 days by MTT assay; assay type: cell-based
Method in brief: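 Uninfected MT-4 cells were run in parallel with the antiviral assay: 4 days at 37 °C with compound, then viability read by MTT. CC₅₀ is the concentration that reduces viability of uninfected cells by 50%. Values are means of at least two separate experiments.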

[6] = test system: Human immunodeficiency virus 1; test: Antiviral activity against HIV1 expressing reverse transcriptase K103N/Y181C double mutant infected in human MT4 cells assessed as protection against virus-induced cytopathogenicity after 4 days by MTT assay; assay type: functional, organism-based; conditions: Human immunodeficiency virus 1, MT4, 96 h
Method in brief: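 RES056 strain (carries K103N and Y181C), titrated in MT-4 cells as CCID50. MT-4 cells at 1 × 10⁵ cells/mL infected at MOI 0.02 and incubated 4 days at 37 °C with compound. Viable cells counted by MTT. EC50 is the concentration protecting cells by 50% against viral cytopathogenicity. Values are means of at least two separate experiments.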

[7] = test system: Human immunodeficiency virus 1; test: Ratio of nevirapine EC50 to compound EC50 for HIV1 3B infected in human MT4 cells; assay type: functional
[8] = test system: Human immunodeficiency virus 1; test: Ratio of delavirdine EC50 to compound EC50 for HIV1 3B infected in human MT4 cells; assay type: functional

SMILES	pEC50 [1]	selectivity ratio [2]	selectivity ratio [3]	pEC50 [4]	CC50 at 96 h [5]	pEC50 [6]	Ratio EC50 [7]	Ratio EC50 [8]
N#Cc1ccc(Nc2nccc(/C(=N\O)c3ccc(F)cc3)n2)cc1	6.08	> 19	> 456	4.70	> 377 µM	4.86	–	–
N#Cc1ccc(Nc2nccc(/C(=N\O)c3ccc(Cl)cc3)n2)cc1	7.08	≤ 2	209	≤ 5.13	17.2 µM	≤ 5.12	–	–
N#Cc1ccc(Nc2nccc(/C(=N\O)c3ccccc3Br)n2)cc1	8.30	< 1	2500	< 4.88	13.2 µM	< 4.88	–	–
N#Cc1ccc(Nc2nccc(/C(=N\O)c3cccc(Br)c3)n2)cc1	6.44	< 1	65	< 4.63	23.5 µM	< 4.63	–	–
N#Cc1ccc(Nc2nccc(/C(=N\O)c3ccc(Br)cc3)n2)cc1	6.90	≤ 5	205	≤ 5.30	26 µM	≤ 5.14	–	–
Cc1ccccc1/C(=N/O)c1ccnc(Nc2ccc(C#N)cc2)n1	7.32	< 1	619	< 4.52	29.9 µM	≤ 5.80	–	–
Cc1ccc(/C(=N/O)c2ccnc(Nc3ccc(C#N)cc3)n2)cc1	8.22	≤ 2	2390	≤ 5.18	13.3 µM	≤ 5.29	–	–
N#Cc1ccc(Nc2nccc(/C(=N\O)c3cccc(F)c3)n2)cc1	6.65	≤ 2	67.9	≤ 5.08	15.3 µM	≤ 5.17	–	–
Cc1cccc(/C(=N/O)c2ccnc(Nc3ccc(C#N)cc3)n2)c1	7.49	< 1	626	≤ 4.94	20 µM	5.34	–	–
COc1cccc(/C(=N/O)c2ccnc(Nc3ccc(C#N)cc3)n2)c1	7.60	3.67	1220	5.08	30.5 µM	5.06	8	29
COc1ccc(/C(=N/O)c2ccnc(Nc3ccc(C#N)cc3)n2)cc1	7.89	≤ 11	3790	≤ 5.33	50.2 µM	4.99	–	–
CC(C)(C)c1ccc(/C(=N/O)c2ccnc(Nc3ccc(C#N)cc3)n2)cc1	6.84	< 1	234	≤ 4.47	33.7 µM	5.14	–	–
N#Cc1ccc(Nc2nccc(/C(=N\O)c3ccccc3Cl)n2)cc1	7.89	< 1	997	< 4.90	12.6 µM	< 4.90	–	–
N#Cc1ccc(Nc2nccc(/C(=N\O)c3cccc(Cl)c3)n2)cc1	6.53	≤ 4	102	≤ 5.14	30.4 µM	< 4.83	–	–
Cc1cc(C)cc(/C(=N/O)c2ccnc(Nc3ccc(C#N)cc3)n2)c1	7.33	≤ 4	756	≤ 5.05	35.9 µM	5.10	–	–
N#Cc1ccc(Nc2nccc(/C(=N\O)c3ccccc3)n2)cc1	6.24	< 1	24.6	≤ 4.85	14 µM	5.25	–	–
N#Cc1ccc(Nc2nccc(/C(=N\O)c3ccccc3F)n2)cc1	7.28	< 1	106	< 5.25	5.67 µM	< 5.25	–	–
N#Cc1ccc(Nc2nccc(/C(=N\O)c3cccc4ccccc34)n2)cc1	7.41	< 1	844	< 4.48	33.1 µM	< 4.48	–	–
N#Cc1ccc(Nc2nccc(/C(=N\O)c3ccc4ccccc4c3)n2)cc1	7.33	< 1	673	< 4.85	31.6 µM	< 4.85	–	–
CC(C)Nc1cccnc1N1CCN(C(=O)c2cc3cc(NS(C)(=O)=O)ccc3[nH]2)CC1 [DELAVIRDINE]	6.14	–	> 62	–	> 43.8 µM	< 4.36	–	–
O=C1Nc2ccc(Cl)cc2[C@@](C#CC2CC2)(C(F)(F)F)O1 [EFAVIRENZ]	–	–	–	–	> 6.34 µM	6.74	–	–
Cc1ccnc2c1NC(=O)c1cccnc1N2C1CC1 [NEVIRAPINE]	6.70	–	> 75	–	> 15 µM	< 4.82	–	–
